In ChEMBL document CHEMBL1150129, “Daucane phytoestrogens: a structure-activity study” (J Nat Prod, 2002) one finds Activity data, which are given here for 14 molecules.

Activity calls are given as the source filed them. No cut-off for these calls is given here.

In one experiment the target is T1, Estrogen receptor (Homo sapiens) (UniProt P03372).
T1 sequence (whole entry): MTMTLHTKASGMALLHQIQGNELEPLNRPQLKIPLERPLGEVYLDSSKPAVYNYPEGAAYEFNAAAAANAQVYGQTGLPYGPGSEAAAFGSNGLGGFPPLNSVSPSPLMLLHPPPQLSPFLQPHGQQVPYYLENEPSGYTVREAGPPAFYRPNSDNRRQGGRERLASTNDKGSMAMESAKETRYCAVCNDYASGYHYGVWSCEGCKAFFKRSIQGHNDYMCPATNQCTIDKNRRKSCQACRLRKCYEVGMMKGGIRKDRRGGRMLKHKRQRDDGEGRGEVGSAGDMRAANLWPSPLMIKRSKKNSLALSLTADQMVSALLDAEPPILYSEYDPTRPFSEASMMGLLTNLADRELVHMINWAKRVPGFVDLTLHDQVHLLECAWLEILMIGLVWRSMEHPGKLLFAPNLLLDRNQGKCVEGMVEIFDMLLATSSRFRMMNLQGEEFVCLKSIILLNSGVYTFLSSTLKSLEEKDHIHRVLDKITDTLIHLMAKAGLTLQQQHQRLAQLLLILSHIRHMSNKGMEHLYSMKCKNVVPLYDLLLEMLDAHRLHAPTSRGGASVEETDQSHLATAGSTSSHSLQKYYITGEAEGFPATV
As to the kind of experiment: Binding affinity to human ERalpha expressed in yeast relative to estradiol. The gist of the method:
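Yeast (Saccharomyces cerevisiae) estrogen screen expressing human ERα with estrogen-responsive sequences driving lac-Z. Compound aliquots dried into wells before assay. β-Galactosidase activity read as chlorophenol red β-D-galactopyranoside hydrolysis, absorbance 540 nm.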
Regarding `COc1ccc(C(=O)O[C@H]2CC(C)=CC[C@@]3(C)CC[C@@](O)(C(C)C)[C@H]23)cc1`, the Activity is < 0.0001%. As to `CC1=CC[C@@]2(C)CC[C@@](O)(C(C)C)[C@@H]2[C@@H](OC(=O)c2ccccc2)C1`, the result was inactive. With `COc1cc(/C=C/C(=O)O[C@H]2CC(C)=CC[C@@]3(C)CC[C@@](O)(C(C)C)[C@H]23)cc(OC)c1O`, the outcome was inactive. Consider `CC1=CC[C@@]2(C)CC[C@@](O)(C(C)C)[C@@H]2[C@@H](OC(=O)/C=C/c2ccc(O)c(O)c2)C1`, for which the outcome was inactive. On the same count and under the same terms, with `COc1cc(CC(=O)O[C@H]2CC(C)=CC[C@@]3(C)CC[C@@](O)(C(C)C)[C@H]23)ccc1O` the entry was “inactive”; with `CC1=CC[C@@]2(C)CC[C@@](O)(C(C)C)[C@@H]2[C@@H](OC(=O)/C=C/c2ccc(O)cc2)C1`, < 0.0001%. As to `COc1cc(C(=O)O[C@H]2CC(C)=CC[C@@]3(C)CC[C@@](O)(C(C)C)[C@H]23)cc(OC)c1OC`, the result was inactive. Turning to `CC1=CC[C@@]2(C)CC[C@@](O)(C(C)C)[C@@H]2[C@@H](OC(=O)Cc2ccc(O)cc2)C1`, the Activity was < 0.0001%. On the same count and under the same terms, with `CC1=CC[C@@]2(C)CC[C@@](O)(C(C)C)[C@@H]2[C@@H](OC(=O)CCc2ccc(O)cc2)C1` the figure was < 0.0001%; with `CC1=CC[C@@]2(C)CC[C@@](O)(C(C)C)[C@@H]2[C@@H](OC(=O)CCc2ccc(O)c(O)c2)C1`, “inactive”. For `COc1cc(/C=C/C(=O)O[C@H]2CC(C)=CC[C@@]3(C)CC[C@@](O)(C(C)C)[C@H]23)ccc1O`, the result was inactive. Turning to `CC1=CC[C@@]2(C)CC[C@@](O)(C(C)C)[C@@H]2[C@@H](OC(=O)c2ccc(O)c(O)c2)C1`, the Activity was < 0.1%. On to `COc1cc(C(=O)O[C@H]2CC(C)=CC[C@@]3(C)CC[C@@](O)(C(C)C)[C@H]23)ccc1O`, for which the outcome was inactive. The same measure, in the same setting: with `CC(=O)Oc1ccc(C(=O)O[C@H]2CC(C)=CC[C@@]3(C)CC[C@@](O)(C(C)C)[C@H]23)cc1` the figure was 0.2%.

Another experiment concerns the target T1, Estrogen receptor (Homo sapiens). Briefly: Displacement of [2,4,6,7-3H]estradiol from human recombinant ERalpha receptor. In a few lines: (§1)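 Recombinant human ERα or ERβ (1.5 nM) with 15 nM [3H]-17β-estradiol and diluted compounds in pH 7.5 Tris buffer with 10% glycerol, 2 mM DTT, 1 mg/mL BSA; overnight at 4 °C. Bound ligand captured on hydroxylapatite, washed thrice (ERα: Tris/KCl/EDTA/EGTA; ERβ: Tris only), ethanol-extracted, radioactivity counted.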
Regarding `CC(=O)Oc1ccc(C(=O)O[C@H]2CC(C)=CC[C@@]3(C)CC[C@@](O)(C(C)C)[C@H]23)cc1`, the Activity was < 1%.

The target in another experiment is Estrogen receptor beta (Homo sapiens) (UniProt Q92731). As to the kind of experiment: Displacement of [2,4,6,7-3H]estradiol from human recombinant ERbeta receptor. The gist of the method: as §1
Chain of Estrogen receptor beta (Homo sapiens) (Q92731 whole entry): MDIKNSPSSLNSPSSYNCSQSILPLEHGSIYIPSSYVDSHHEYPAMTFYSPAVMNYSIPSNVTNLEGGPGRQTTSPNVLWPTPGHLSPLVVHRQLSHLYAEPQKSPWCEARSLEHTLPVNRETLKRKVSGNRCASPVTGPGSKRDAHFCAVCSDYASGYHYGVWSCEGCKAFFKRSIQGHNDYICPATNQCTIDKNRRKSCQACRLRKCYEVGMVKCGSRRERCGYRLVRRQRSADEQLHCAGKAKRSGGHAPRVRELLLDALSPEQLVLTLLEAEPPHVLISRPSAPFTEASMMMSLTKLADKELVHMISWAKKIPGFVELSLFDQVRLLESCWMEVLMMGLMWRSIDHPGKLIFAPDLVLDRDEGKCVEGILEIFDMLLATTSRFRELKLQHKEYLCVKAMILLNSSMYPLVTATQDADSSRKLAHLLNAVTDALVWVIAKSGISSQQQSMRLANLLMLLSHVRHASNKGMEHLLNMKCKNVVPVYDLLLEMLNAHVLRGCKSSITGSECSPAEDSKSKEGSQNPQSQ
In the case of `CC(=O)Oc1ccc(C(=O)O[C@H]2CC(C)=CC[C@@]3(C)CC[C@@](O)(C(C)C)[C@H]23)cc1`, the Activity was < 1%.
